PP5 inh: PP5 (human) phosphatase inhibition; P53041; purified PP5c, OMFP substrate fluorescence; inhibition, % at 6.7 µM; 0.18% of 320,000 active; AID 1987;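 active means inhibition above the campaign's mean inhibition across all tested compounds plus 3 SD, cut at about 9.5% in these data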
PP1 inh: counter-screen for PP5 inhibitors: inhibitors of human PP1-alpha | purified PP1alpha, OMFP fluorescence | inhibition, % at 6.7 µM | 0.9% of 320,000 active | P62136;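 active means inhibition above the mean inhibition of all tested compounds plus 3 SD, computed separately for each screening campaign, cut at about 15% in these data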
STEP inh: inhibitors of human striatal-enriched phosphatase STEP | recombinant STEP, OMFP fluorogenic substrate, fluorescence | inhibition, % at 20 µM | 0.25% of 360,000 active;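 active means inhibition at 20 µM, scaled per plate between control wells, above about 37%, limit read from the data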
Target sequence (P54829 whole entry, looked up): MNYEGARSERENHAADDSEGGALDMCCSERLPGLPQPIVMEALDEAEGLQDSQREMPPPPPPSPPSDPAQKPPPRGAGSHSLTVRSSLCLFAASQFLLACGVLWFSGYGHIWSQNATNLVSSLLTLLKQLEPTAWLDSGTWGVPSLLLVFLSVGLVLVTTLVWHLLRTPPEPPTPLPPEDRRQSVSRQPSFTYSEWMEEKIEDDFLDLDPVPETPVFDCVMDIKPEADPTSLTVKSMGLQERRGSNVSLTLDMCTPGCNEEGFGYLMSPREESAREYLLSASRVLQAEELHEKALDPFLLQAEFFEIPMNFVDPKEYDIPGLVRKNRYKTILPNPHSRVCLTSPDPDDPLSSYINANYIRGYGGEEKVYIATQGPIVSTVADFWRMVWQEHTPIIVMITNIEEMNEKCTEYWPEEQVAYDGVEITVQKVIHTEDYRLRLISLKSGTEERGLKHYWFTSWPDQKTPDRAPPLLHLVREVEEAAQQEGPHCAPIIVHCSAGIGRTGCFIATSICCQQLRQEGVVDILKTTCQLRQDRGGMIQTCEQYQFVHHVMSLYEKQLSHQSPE
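Test system: STEP tyrosine phosphatase / Reagent: OMFP at 25 µM / Doses: 20 µM, 1% DMSO / Read-out: percent inhibition scaled to no-enzyme and uninhibited-enzyme controls, plate-pattern corrected / Detection: FITC-channel fluorescence of OMFP product / Medium: Bis-Tris buffer pH 6.0, 2.5 mM DTT, 0.005% Tween 20 / Schedule: 20 min at room temperature, dark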
LMPTP block: LMPTP (human) inhibition | inhibition, % at 20 µM | P24666 | AID 651560 | 0.22% of 360,000 active | recombinant LMPTP-A, OMFP fluorogenic substrate, fluorescence intensity;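 active means compounds that cut the enzyme signal by at least half of the control window in the single-dose screen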
Target sequence (P24666 whole entry, looked up): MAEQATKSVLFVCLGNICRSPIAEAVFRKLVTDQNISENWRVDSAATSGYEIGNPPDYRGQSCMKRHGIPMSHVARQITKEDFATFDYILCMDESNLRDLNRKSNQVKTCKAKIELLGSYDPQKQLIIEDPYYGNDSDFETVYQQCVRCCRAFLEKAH
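material = LMPTP-A | quantity = 0.625 nM enzyme | reagent = OMFP substrate, 400 µM final | buffer or medium = Bis-Tris pH 6.0, DTT, detergent | detection = endpoint fluorescence intensity from OMFP dephosphorylation | dosing = single 20 µM dose | read-out basis = % inhibition relative to no-enzyme and uninhibited control wells | control set = no-enzyme and uninhibited controls | timing = 50 min at room temperature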
Scp1 inh: inhibitors of human Scp-1 phosphatase. Recombinant Scp1, phosphopeptide, malachite green phosphate absorbance. inhibition, % at 20 µM. 0.88% of 340,000 active. Q9GZU7;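 active means inhibition above about 50% at 20 µM, limit read from the data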
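Test system – truncated SCP-1 phosphatase (76-261aa) · Reagent – Phosphorylated 17-residue peptide substrate · Incubation – 45 min room-temperature reaction, 5 min colour, 30 min stabiliser · Detection – colorimetric phosphate reagent with accelerator and stabiliser, absorbance at 630 nm · Measure – % inhibition at 20 µM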
Scp-1 conf: confirmation of human Scp-1 phosphatase inhibitors; shares compounds with Scp1 inh; recombinant SCP-1 catalytic domain, phosphate release, malachite green absorbance; inhibition, % at 20 µM; 61% of 2,500 active
Scp-1 MG ctr: counter-screen for Scp-1 inhibitors: colorimetric interference; shares compounds with Scp1 inh; Colorimetric interference counterscreen, malachite green absorbance 630 nm; apparent inhibition (interference), % at 20 µM; 2,500 tested, under 10 active; AID 540313;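 further: compounds added after enzyme reaction finished so only phosphate colour detection is probed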
Scp1 DSF: Scp-1 (human) binding by thermal shift; Recombinant SCP1, Sypro Orange thermal shift Tm; AID 540329; 25% of 1,500 active; thermal shift relative to vanadate control, % at 40 µM; shares compounds with Scp1 inh;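 active means substances whose mean melting-temperature shift, as a percentage of the reference inhibitor's shift, reaches about 5.3%, limit read from the data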
STEP conf: STEP (human) phosphatase inhibition, single concentration confirmation | shares compounds with STEP inh | recombinant STEP, OMFP fluorogenic substrate, fluorescence | inhibition, % at 20 µM | 32% of 520 active | AID 623866; call rule not given here
Numbers stand for hits; - = inactive; . = not tested or not shown. This is a sample that favours compounds with a hit; in the whole collection about 1.9% have one here.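 How the source made its calls, unless noted: active means inhibition of at least 30% at 20 µM; inactive means the rest.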

SMILES	PP5 inh	PP1 inh	STEP inh	LMPTP block	Scp1 inh	Scp-1 conf	Scp-1 MG ctr	Scp1 DSF	STEP conf
O=C1NN(c2cccc(Br)c2)C(=O)/C1=C\c1ccc(N2CCOCC2)cc1	-	-	82.5	66.2	51.6	48.5	-	-	72.5
C=CC1=C(C(=O)O)N2C(=O)C(NC(=O)Cc3ccccc3)C2SC1 (stereo not drawn)	-	-	87.9	72.9	96.2	78.2	-	-	35.8
FC(F)(F)c1ccc(Nc2nnnc3ccccc23)cc1	-	-	96.6	51.1	72.5	61.7	-	-	-
CCc1ccc(NC(=O)CCc2c(C)nn(-c3ccc(N4CCOCC4)nn3)c2C)cc1	-	-	-	-	-	.	.	.	.
CCn1c(=O)c(C(=O)Nc2ncccc2O)c(O)c2ccccc21	-	-	-	-	-	.	.	.	.
COc1ccc(CN2c3cc(S(=O)(=O)N4CCOCC4)ccc3N3CCCC32)cc1 (stereo not drawn)	-	-	-	-	-	.	.	.	.
O=C(N/N=C/c1ccc(F)cc1)c1cc(-c2ccc3c(c2)OCO3)n[nH]1	-	-	42.2	-	55.5	34.6	-	-	35.7
C=CCNc1cc(C)oc(=O)c1C(=O)CC	-	-	-	-	-	.	.	.	.
COc1cc(/C=C(\CCC(=O)O)c2nc3ccccc3s2)ccc1OCC(=O)Nc1c(Cl)cccc1Cl	.	.	49.2	-	74.9	51.9	-	-	-
O=C(Nc1cc([N+](=O)[O-])ccc1O)c1cccc(C(=O)Nc2cc([N+](=O)[O-])ccc2O)c1	-	-	99.4	96.6	98.3	95.9	-	16.0	58.5
COc1ccc2cc3c(N)nn(C(=O)c4cccc([N+](=O)[O-])c4)c3nc2c1	-	-	97.9	66.0	98.1	79.5	-	-	-
CCN(CC)S(=O)(=O)c1ccc(OC)c(-n2cnnn2)c1	-	-	-	-	-	.	.	.	.
O=C(N/N=C/c1ccc(Cl)c([N+](=O)[O-])c1)c1ccc2c(c1)OCCO2	.	.	94.3	88.9	104.8	78.0	-	-	46.4
CNc1[nH]c(=O)[nH]c(=O)c1N=Nc1cc(Cl)ccc1Cl	-	-	48.1	-	108.4	72.6	-	-	-
Cc1ccccc1NC(=O)CCS(=O)(=O)c1ccc(Br)cc1	-	-	-	-	-	.	.	.	.
O=C(N/N=C/c1ccc(OC(=O)c2ccc3c(c2)OCO3)cc1)c1cncc(Br)c1	-	-	98.7	86.0	94.1	85.9	-	-	-
CCOc1cc(/C=N/N=C2/NC(=O)C(CC(=O)O)S2)ccc1OCc1ccc(Cl)cc1Cl (stereo not drawn)	-	-	63.6	84.2	74.7	65.1	-	-	12.9
CC(=O)Nc1ccccc1OCC(=O)c1cc(C)n(Cc2cccs2)c1C	-	-	-	-	-	.	.	.	.
O=C(CCS(=O)(=O)c1ccc(Br)cc1)NCc1ccc(F)cc1	-	-	40.2	-	81.5	41.2	-	-	-
O=C(Nc1cccc(F)c1)c1ccc(CSc2ccccc2)o1	-	-	-	-	-	.	.	.	.
O=C(/C=C/c1ccccc1Cl)Nc1ccc2c(c1)C(=O)NC2=O	-	-	94.7	70.6	101.1	84.7	-	6.8	-
COc1ccccc1-c1cnc(C(O)c2ccccc2)[nH]1 (stereo not drawn)	.	.	-	-	.	.	.	.	.
Cc1nn(Cc2ccc(C(=O)N3CCOCC3)o2)c(C)c1Br	-	-	-	-	-	.	.	.	.
O=C(N/N=C/c1ccc(Cl)cc1)c1ccc2c(c1)OCO2	-	-	93.1	-	102.8	90.5	-	-	-
Cc1ccc(NC(=O)Cn2c(O)c(N=NC(=O)c3cc([N+](=O)[O-])ccc3O)c3ccccc32)cc1	-	-	.	.	.	.	.	.	.
SMILES	PP5 inh	PP1 inh	STEP inh	LMPTP block	Scp1 inh	Scp-1 conf	Scp-1 MG ctr	Scp1 DSF	STEP conf
Cc1ccc(-c2nc(NC(=O)CSc3cc(C)c4ccccc4n3)ns2)cc1	-	-	69.9	66.4	106.0	83.6	-	-	49.9
O=C(Nc1cccc(-c2nc3ccccc3s2)c1)c1cc(=O)c2ccccc2o1	-	-	79.5	-	71.9	43.4	-	-	-
CC(O)CC(C)O (stereo not drawn)	-	-	-	-	-	.	.	.	.
Cc1c(CC(=O)O)c(=O)oc2c(C)c(OCc3ccccc3Br)ccc12	-	-	98.3	-	91.5	62.0	-	-	65.0
O=C(O)c1ccc(/C=N/NC(=O)c2cc3c(ccc4ccccc43)o2)cc1	-	-	98.4	66.7	79.2	71.2	-	-	-
CCNc1nnc(-c2ccccc2OC)s1	-	-	.	.	-	.	.	.	.
O=C(N/N=C\c1ccc(OC(=O)c2cccs2)cc1)c1ccc(Cl)cc1	-	-	93.9	93.9	96.3	81.4	-	-	-
CCOC(=O)c1c(NC(=O)COC(=O)c2ccc(O)cc2)sc(C(=O)N(C)C)c1C	-	-	-	-	-	.	.	.	.
O=C(Nc1cccc(-c2nc3ncccc3o2)c1)c1sc2cc(Cl)ccc2c1Cl	-	-	89.9	50.6	94.9	57.1	-	-	-
Cc1ncsc1CCC(=O)N1CCCC(Nc2ccc(F)c(F)c2)C1 (stereo not drawn)	-	-	-	-	-	.	.	.	.
COc1ccc2c(c1)O[C@H](c1ccc3c(c1)OCO3)[C@@H](O)C2=O	-	-	-	-	-	.	.	.	.
O=C(Nc1cccc(-c2nc3ccccc3s2)c1)c1cccs1	-	-	-	-	-	.	.	.	.
CCOC(=O)c1c(NC(=O)COC(=O)CNC(=O)c2ccco2)sc(C)c1C	-	-	-	-	-	.	.	.	.
Nc1ccc(Br)cc1C(=O)O	-	-	-	-	-	.	.	.	.
Cc1csc2nc(NC(=O)c3ccccc3)sc(=O)c12	-	-	79.3	56.7	87.2	69.8	-	-	-
Cc1ccc(S(=O)(=O)c2cn(C)c3cc(N4CCN(C)CC4)c(F)cc3c2=O)cc1	-	-	-	-	-	.	.	.	.
Cc1c(CC(=O)NCCCCCC(=O)O)c(=O)oc2c(C)c3oc4c(c3cc12)CCCC4	.	.	97.2	-	94.4	93.7	-	-	89.4
COC(=O)COc1ccc2oc(=O)cc(-c3cc4cccc(OC)c4o3)c2c1	-	-	75.1	60.7	75.5	55.9	-	-	-
O=C(N/N=C/c1cccc([N+](=O)[O-])c1)c1cc2c(ccc3ccccc32)o1	-	-	98.6	64.4	98.8	68.2	-	-	-
